SMARCA2 activ – activators of SMARCA2 function | AID 652017 | MG213 cells, MMTV-luciferase reporter, dexamethasone, overnight | 370,000 compounds, 1% hits | activation, % at 9.1 µM; in the data active = activation above about 7.8%
ASAP1 inh – ASAP1 ArfGAP inhibition. Q9ULH1. ASAP1-stimulated ARF1 GTP hydrolysis, GDP FP detection. inhibition, % at 16.5 µM. 360,000 compounds, 0.19% hits; in the data active = inhibition above about 25%
Target sequence (Q9ULH1 325-724 limits assumed): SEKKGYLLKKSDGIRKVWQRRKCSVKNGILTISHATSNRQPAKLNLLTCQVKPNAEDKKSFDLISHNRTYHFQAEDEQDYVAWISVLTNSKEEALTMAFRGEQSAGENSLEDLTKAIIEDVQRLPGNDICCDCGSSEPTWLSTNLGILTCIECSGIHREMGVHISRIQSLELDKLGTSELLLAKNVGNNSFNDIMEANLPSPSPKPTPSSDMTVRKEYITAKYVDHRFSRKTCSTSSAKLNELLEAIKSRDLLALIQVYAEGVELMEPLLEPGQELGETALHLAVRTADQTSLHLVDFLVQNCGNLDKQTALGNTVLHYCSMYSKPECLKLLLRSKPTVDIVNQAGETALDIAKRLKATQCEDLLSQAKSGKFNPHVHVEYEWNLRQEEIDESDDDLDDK
ARFGAP1 inh – inhibits rat ARF GTPase activating protein 1. Q62848. Arfgap1-stimulated ARF1 GTP hydrolysis, GDP FP detection. inhibition, % at 16.5 µM. 360,000 compounds, 0.26% hits. AID 651572;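 active = inhibition above a per-plate limit, mean inhibition of low control wells plus 3 SD, cut at about 25% in these data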
Target sequence (Q62848 1-136 limits assumed): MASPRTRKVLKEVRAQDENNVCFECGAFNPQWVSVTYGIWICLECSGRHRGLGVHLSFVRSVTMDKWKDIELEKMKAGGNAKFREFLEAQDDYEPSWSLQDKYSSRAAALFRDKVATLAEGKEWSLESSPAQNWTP
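system = rat Arfgap1 catalytic domain, aa 1-136 | technique = FP, GDP Alexa 633 tracer displaced from anti-GDP antibody, 620/688 nm | compound = one concentration, 16.5 µM, DMSO 1.26% | medium = HEPES-based buffer, pH 7.5 | timing = compound-enzyme preincubation 20 min, reaction 120 min, detection 60 min, 25 °C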
esBAF inh – blocks esBAF chromatin remodeling in mouse ES cells | reporter increase, % at 12.5 µM | 350,000 compounds, 2% hits | Bmi1-luciferase knock-in reporter, 24 h; 100% = twice the neutral-well signal; in the data active = activation above about 40%; inconclusive = no clear call, values can overlap the other calls;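 also: a rise in the Bmi1 reporter signal indicates esBAF inhibition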
SMARCA2 act conf – confirmation of SMARCA2 (BRM) function activators; shares compounds with SMARCA2 activ; MG213 cells, MMTV-luciferase with dexamethasone, luminescence, overnight; MG213 cells expressing E1A, Rb sequestered; DMSO wells 0%, reference activator 100%; activation, % at 9.1 µM; 3,500 compounds, 30% hits; AID 652260;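 active = activation above its plate's cutoff, the mean activation of tested wells plus 3 SD, cut at about 7.9% in these data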
VP16 Luc act – GAL4-VP16 reporter activation counter-screen | AID 686939 | 3,500 compounds, 41% hits | shares compounds with SMARCA2 activ | HEK293 GAL4-VP16 pG5luc reporter, luciferase luminescence; scaled: DMSO wells 0%, SAHA wells 100% | activation, % at 9.1 µM;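 active = activation above the solvent-only control well mean plus 3 SD, averaged across control plates, cut at about 5.2% in these data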
Each line names hits and unclear results; the compound was inactive in the other large screens (follow-up assays come after a bar, where shown). Compounds with a hit are over-represented: about 2.6% of the library has one in this group of screens.

C/C(=N\NC(=O)c1ccc2c(c1)OCO2)c1ccc(NC(=O)CCCC(=O)O)cc1	SMARCA2 activ 8.3 | SMARCA2 act conf inactive | VP16 Luc act inactive
CCCCNC(=O)c1cc2c(=O)n3cccc(C)c3nc2n(Cc2ccncc2)c1=N	SMARCA2 activ 9.7 | SMARCA2 act conf 13 | VP16 Luc act inactive
Cc1nc2ccc(-c3nc4ccccc4[nH]3)cc2[nH]1	SMARCA2 activ 16 (no result: esBAF inh) | SMARCA2 act conf 14 | VP16 Luc act 12
CCOc1ccc(NS(=O)(=O)c2ccc(NC(=S)NC(=O)C(C)C)cc2)cc1	none
COc1cc2c(cc1OC)C(c1cc3ccc(C)cc3[nH]c1=O)N(C(=O)c1ccco1)CC2 (stereo not drawn)	SMARCA2 activ 11 | SMARCA2 act conf inactive | VP16 Luc act inactive
CCN(CC)c1ccc(NC(=O)c2ccc3c(c2)OCO3)cc1	SMARCA2 activ 10, esBAF inh inconclusive | SMARCA2 act conf inactive | VP16 Luc act 11
Cc1cc(N2CCCC2)nc2ccc(NC(=S)NCCCN3CCC(C)CC3)cc12	SMARCA2 activ 12 (no result: esBAF inh) | SMARCA2 act conf 19 | VP16 Luc act inactive
CNC(=O)C[C@H]1CC[C@H]2[C@@H](COc3ccc(NC(=O)c4cnccn4)cc3C(=O)N2C)O1	none (no result: SMARCA2 activ, ASAP1 inh, ARFGAP1 inh)
CC(=O)c1ccc(NC(=O)c2ccc([N+](=O)[O-])o2)cc1	SMARCA2 activ 9.4 | SMARCA2 act conf 18.8 | VP16 Luc act inactive
O=C(CNC(=O)c1ccco1)N/N=C/c1ccccc1[N+](=O)[O-]	none (no result: esBAF inh)
C[C@H]1CCCCO[C@@H](CN(C)C(=O)Nc2ccc3c(c2)OCO3)[C@@H](C)CN([C@@H](C)CO)C(=O)c2cc(NC(=O)NC3CCCCC3)ccc2O1	none (no result: SMARCA2 activ, ASAP1 inh, ARFGAP1 inh)
O=C(c1cc2cc(Br)ccc2o1)N1CCN(c2ccccc2)CC1	SMARCA2 activ 8.1 | SMARCA2 act conf inactive | VP16 Luc act inactive
COc1ccc(CCNc2nc3ccccc3n3nnnc23)cc1OC	SMARCA2 activ 18 | SMARCA2 act conf inactive | VP16 Luc act inactive
CC(=O)c1ccc(NC(=O)c2cccs2)cc1	SMARCA2 activ 12.3 | SMARCA2 act conf 10.0 | VP16 Luc act 10.3
C[C@@H](NC(=O)C[C@@H]1CC[C@H](NS(=O)(=O)c2cccc(F)c2)[C@@H](CO)O1)c1ccccc1	none (no result: SMARCA2 activ, ASAP1 inh, ARFGAP1 inh)
O=C(Nc1ccc(CN2CCOCC2)cc1)c1cccs1	SMARCA2 activ 8.5 | SMARCA2 act conf inactive | VP16 Luc act inactive
O=C(O)/C=C/C(=O)c1ccc2c(c1)CCc1ccccc1-2	SMARCA2 activ 10.9, esBAF inh 43.9 | SMARCA2 act conf inactive | VP16 Luc act 6.5
CCOC(=O)c1ccc(-n2c(CN3CCC(C(N)=O)CC3)nc3ccc([N+](=O)[O-])cc3c2=O)cc1	none
CCCC(=O)Nc1ccc(C(=O)Nc2cccc(OC)c2)cc1	none (no result: esBAF inh)
COc1cc2c(cc1OC)C(c1cc3cc4c(cc3[nH]c1=O)OCO4)N(C(=O)C1CC1)CC2 (stereo not drawn)	none
Cn1c(N)c(C(=O)/C=C/c2ccccc2)c(=O)[nH]c1=O	SMARCA2 activ 11.7 (no result: esBAF inh) | SMARCA2 act conf inactive | VP16 Luc act 9.4
O=C(NCC1CC1)[C@H]1[C@H](CO)[C@H]2Cn3c(ccc(C4=CCCCC4)c3=O)[C@H]2N1Cc1ccccc1F	none (no result: SMARCA2 activ, ASAP1 inh, ARFGAP1 inh)
COc1ccc(Nc2nc(N)nc(CSc3nnc(N)s3)n2)cc1	none
COc1ccccc1CC(=O)Nc1ccc2c(c1)CCC2	none (no result: esBAF inh)
COc1cccc(C(=O)Nc2ccc3c(c2)C(=O)N(C)[C@@H]2CC[C@@H](CC(=O)NCC(F)(F)F)O[C@@H]2CO3)c1	none (no result: SMARCA2 activ, ASAP1 inh, ARFGAP1 inh)
COc1cc(C)nc(NC(=O)NC(=O)c2ccc(C(F)(F)F)cc2)n1	SMARCA2 activ 8.1 | SMARCA2 act conf inactive | VP16 Luc act inactive
O=c1c(-c2ccc(O)cc2)coc2cc(OC3OC(CO)C(O)C(O)C3O)cc(O)c12 (stereo not drawn)	none
C[C@@H]1CN([C@@H](C)CO)C(=O)c2cccc(NC(=O)Nc3ccc(C(F)(F)F)cc3)c2O[C@@H]1CN(C)CC1CCCCC1	none (no result: SMARCA2 activ, ASAP1 inh, ARFGAP1 inh)
COc1ccc(-c2cc(-c3nnc4sc(-c5cccs5)nn34)[nH]n2)cc1	SMARCA2 activ 8.5 (no result: ASAP1 inh, ARFGAP1 inh, esBAF inh) | SMARCA2 act conf inactive | VP16 Luc act 8.1
Cc1cc(NCCN2CCOCC2)c2ccc3ccccc3c2n1	SMARCA2 activ 11 (no result: esBAF inh) | SMARCA2 act conf 21 | VP16 Luc act inactive
CCCN1C[C@@H](C)[C@H](OC)CN(C)C(=O)c2cc(NC(=O)NC3CCCCC3)ccc2OC[C@@H]1C	none (no result: SMARCA2 activ, ASAP1 inh, ARFGAP1 inh)
COc1ccc(C(C)(O)c2nc(-c3ccc(F)cc3OC)cs2)cc1 (stereo not drawn)	none
O=c1cnnc(SCCc2ccccc2)[nH]1	SMARCA2 activ 8.2 | SMARCA2 act conf inactive | VP16 Luc act inactive
CCCN(C)C[C@H]1OCc2cnnn2CCCC(=O)N([C@@H](C)CO)C[C@@H]1C	none (no result: SMARCA2 activ, ASAP1 inh, ARFGAP1 inh)
CCOC(=O)C1CCN(Cc2nc3ccc([N+](=O)[O-])cc3c(=O)n2-c2ccc(OC)cc2OC)CC1	SMARCA2 activ 9.1, esBAF inh 47.6 | SMARCA2 act conf inactive | VP16 Luc act inactive
Cc1ccc(NC(=O)Nc2ccc3c(c2)OCO3)c(OC(F)F)c1	SMARCA2 activ 8.5, esBAF inh 49.5 | SMARCA2 act conf 9.0 | VP16 Luc act 9.4
O=C(Nc1ccccc1)c1cnc2n(c1=O)CCS2	none
CN(C)c1ccc(Nc2nc(-c3cccnc3)cs2)cc1	none
Cc1cc(C)c2c(N)c(C(=O)Nc3cccc(C)c3C)sc2n1	none
COc1ccc(CC(=O)O/N=C(\N)c2ccccn2)cc1	SMARCA2 activ 8.0 (no result: esBAF inh) | SMARCA2 act conf inactive | VP16 Luc act 6.4
Nc1nn(-c2ccccc2)c(N)c1N=Nc1ccccc1	SMARCA2 activ 14.6 (no result: esBAF inh) | SMARCA2 act conf inactive | VP16 Luc act 26.7
O=C(Nc1cc(-c2ccccc2)[nH]n1)c1ccccc1F	SMARCA2 activ 9.3 (no result: esBAF inh) | SMARCA2 act conf inactive | VP16 Luc act 10
CCC1(c2ccc(Cl)cc2)NC(=S)N(c2ccc(C)cc2)N1 (stereo not drawn)	SMARCA2 activ 9.3 (no result: esBAF inh) | SMARCA2 act conf inactive | VP16 Luc act inactive
Cc1cc(C(=O)COC(=O)c2ccc([N+](=O)[O-])o2)c(C)n1CC1CCCO1 (stereo not drawn)	SMARCA2 activ 8.5 | SMARCA2 act conf inactive | VP16 Luc act inactive
C[C@H]1CN(c2ccc(N3CCNC[C@@H]3C)cc2C#N)CCN1Cc1ccccc1	SMARCA2 activ 10.7 (no result: esBAF inh) | SMARCA2 act conf inactive | VP16 Luc act inactive
COc1ccc(CN2CCNC(=O)C2CC(=O)O)cc1OC (stereo not drawn)	SMARCA2 activ 12 | SMARCA2 act conf inactive | VP16 Luc act inactive
COc1cc(NC(=O)c2ccc([N+](=O)[O-])o2)ccc1NC(=O)c1ccco1	none
N#C/C(=C/c1cccs1)c1nc2ccccc2[nH]1	SMARCA2 activ 9.3, esBAF inh 134 | SMARCA2 act conf 24 | VP16 Luc act inactive
COc1ccccc1NC(=O)N[C@H]1CC[C@H](CC(=O)NCc2ccc(Cl)c(Cl)c2)O[C@H]1CO	none (no result: SMARCA2 activ, ASAP1 inh, ARFGAP1 inh)
O=C(Cn1cc(C(F)(F)F)ccc1=O)N1CCc2ccccc2C1	SMARCA2 activ 8.0 | SMARCA2 act conf inactive | VP16 Luc act inactive
CC(=O)c1ccc(N2CCN(S(=O)(=O)c3ccc4c(c3)C(Cl)(Cl)C(=O)N4)CC2)cc1	SMARCA2 activ 10 | SMARCA2 act conf inactive | VP16 Luc act inactive
O=C(NCCN1C(=O)S/C(=C\c2ccc(Cl)cc2Cl)C1=O)C1=COCCO1	SMARCA2 activ 8.1 | SMARCA2 act conf inactive | VP16 Luc act inactive

Assay outcomes deposited in PubChem by several laboratories.
